Values belong to the molecule of their own block, whether it stands above or below them.
Columns and labels:
[1] = target: T1, bovine rod photoreceptor CNG channel α subunit (Bos taurus, UniProt Q00194); assay: Inside-out patch clamp of rod CNG channels expressed in Xenopus oocytes; format: biochemical; settings: for effect on cGMP sensitivity (K 1/2 for cGMP): 10 μM genistein, 10 μM lavendustin A, 25 μM erbstatin
T1 sequence (Q00194 1-690): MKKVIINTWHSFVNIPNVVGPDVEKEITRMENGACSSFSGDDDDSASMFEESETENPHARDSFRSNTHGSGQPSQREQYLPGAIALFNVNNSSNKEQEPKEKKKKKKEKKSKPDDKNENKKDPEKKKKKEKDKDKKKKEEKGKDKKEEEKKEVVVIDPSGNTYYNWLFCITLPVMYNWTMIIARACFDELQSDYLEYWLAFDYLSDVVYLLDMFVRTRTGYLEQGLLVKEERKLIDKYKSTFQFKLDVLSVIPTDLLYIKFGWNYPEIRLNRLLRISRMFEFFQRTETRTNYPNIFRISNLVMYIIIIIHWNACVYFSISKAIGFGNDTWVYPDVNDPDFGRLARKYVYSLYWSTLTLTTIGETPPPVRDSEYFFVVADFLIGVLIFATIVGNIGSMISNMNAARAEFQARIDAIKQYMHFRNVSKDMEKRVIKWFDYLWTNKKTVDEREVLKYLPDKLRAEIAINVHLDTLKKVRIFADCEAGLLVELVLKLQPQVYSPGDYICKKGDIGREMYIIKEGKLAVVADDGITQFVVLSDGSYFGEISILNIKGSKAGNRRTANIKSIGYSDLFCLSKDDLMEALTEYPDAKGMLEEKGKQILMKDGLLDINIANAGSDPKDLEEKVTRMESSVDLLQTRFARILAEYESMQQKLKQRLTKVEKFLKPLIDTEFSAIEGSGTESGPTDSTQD
Method in brief: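 Inside-out patches from Xenopus oocytes 2–7 d after injection (vitelline membrane removed), 21–24°C, held at −75 mV. Pipette/bath solution: 115 mM NaCl, 5 mM EGTA, 1 mM EDTA, 10 mM HEPES, pH 7.5. Test compound preapplied 1 min to closed channels (±100 μM erbstatin) at 1 or 10 min after excision, or applied at steady state; then 2 mM cGMP. Currents normalized to Imax; Ki, Hill coefficient and cGMP K1/2 (4–5 cGMP levels) fitted to Hill equation; mean ± SEM.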

[2] = target: T2, rat olfactory CNG channels (Rattus norvegicus, UniProt Q00195); format: biochemical; settings: n = 10 patches
T2 sequence (Q00195 1-664): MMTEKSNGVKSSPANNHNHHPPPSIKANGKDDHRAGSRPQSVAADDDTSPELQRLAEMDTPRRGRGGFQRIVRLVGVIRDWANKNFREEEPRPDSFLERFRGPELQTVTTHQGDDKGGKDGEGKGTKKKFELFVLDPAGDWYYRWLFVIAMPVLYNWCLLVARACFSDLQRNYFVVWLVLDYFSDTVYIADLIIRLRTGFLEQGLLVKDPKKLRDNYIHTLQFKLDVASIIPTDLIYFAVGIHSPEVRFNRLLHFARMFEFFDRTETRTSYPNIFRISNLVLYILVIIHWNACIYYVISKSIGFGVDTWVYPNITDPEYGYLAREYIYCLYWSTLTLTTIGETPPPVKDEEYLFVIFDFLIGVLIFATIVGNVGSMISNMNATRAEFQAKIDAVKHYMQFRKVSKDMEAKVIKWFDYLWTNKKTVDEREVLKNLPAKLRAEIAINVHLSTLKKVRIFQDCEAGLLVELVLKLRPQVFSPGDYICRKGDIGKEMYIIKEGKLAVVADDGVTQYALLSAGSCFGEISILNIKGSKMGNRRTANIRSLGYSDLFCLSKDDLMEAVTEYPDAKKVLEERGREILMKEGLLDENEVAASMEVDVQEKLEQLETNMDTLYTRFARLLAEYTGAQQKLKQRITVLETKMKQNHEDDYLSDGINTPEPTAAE

[3] = test system: native CNG channels from salamander rod outer segments; assay: Inside-out patches with native CNG channels from rod outer segments; format: biochemical, tiger salamanders (Ambystoma tigrinum); settings: 100 μM genistein
rod CNG channel = settings: ref Fodor et al., 1997a; cited from earlier work
[4] = 100 μM genistein, preexposure 1 min, 2 mM cGMP

Structure (SMILES): O=CN/C=C/c1cc(O)ccc1O [erbstatin]
- effect on cGMP sensitivity (K 1/2 for cGMP) ([1]; in the presence of ATP): increase in cGMP sensitivity

Structure (SMILES): CCCCNc1ccc(C(=O)OCCN(C)C)cc1 [tetracaine]
- time of block (rod CNG channel): < 100 ms

Further lines, with some results ahead:

- effect on rod CNG channels (maximal current) ([1]; saturating cGMP): no effect
- effect on rat olfactory CNG channels [2]: no effect
Structure (SMILES): O=c1c(-c2ccc(O)cc2)coc2cc(O)ccc12 [daidzein]

- time course of inhibition [1]: > 30 s
- residual current, % of maximal CNG current ([1]; 100 μM genistein with 100 μM erbstatin present): 20%
- residual current (fraction of total current with normal rapid activation) [1, 4]: 4.5%
- steady state current elicited by cGMP [1, 4]: 40 % of control
- residual current, % of maximal CNG current ([1]; 100 μM genistein, without erbstatin): < 5%
- voltage dependence of inhibition ([1]; 100 μM genistein, saturating cGMP): voltage-independent
- time constant of slow current activation by cGMP ([1]; 100 μM genistein, single exponential fit): 10.6 s
- Ki ([1]; K i for genistein inhibition of CNG current activation by cGMP, in the presence of 1 mM ATP): 10.6 ± 1.3 µM
- Ki ([1]; apparent affinity of genistein for the rod channel, closed to activated channels): 5 to 80 µM
- K i values at 1 versus 10 min after patch excision ([1]; closed channels, residual current): do not differ
- extent of inhibition of steady state (fully activated) CNG current ([1]; high genistein concentrations (e.g., 1 mM)): incomplete
- Hill coefficient for genistein inhibition ([1]; in the absence of ATP): 1.9 ± 0.2
- effect on cGMP sensitivity (K 1/2 for cGMP) ([1]; in the absence of ATP): no effect
- Hill coefficient for genistein inhibition ([1]; in the presence of ATP): 2.0 ± 0.2
- effect on cGMP sensitivity (K 1/2 for cGMP) ([1]; in the presence of ATP): increase in cGMP sensitivity
- inhibition at 100 µM ([1]; read-out: inhibition of closed channels, 100 μM genistein, without erbstatin): > 95%
- extent of inhibition of closed channels ([1]; saturating genistein (>100 μM)): complete inhibition
- time constant of inhibition of closed CNG channels ([1]; single exponential fit, data not shown): 8.9 s
- time required to recover from genistein inhibition ([1]; unpublished observations): > 60 s
- effect on rat olfactory CNG channels [2]: no effect
Structure (SMILES): O=c1c(-c2ccc(O)cc2)coc2cc(O)cc(O)c12 [genistein]
- effect on cGMP-activated current of native channels [3]: reduced the magnitude of the cGMP-activated current and slowed the activation kinetics

- effect on cGMP sensitivity (K 1/2 for cGMP) ([1]; in the presence of ATP): increase in cGMP sensitivity
Structure (SMILES): O=C(O)c1cc(N(Cc2ccccc2O)Cc2cc(O)ccc2O)ccc1O [lavendustin A]

From paper PMC2222990 (The Journal of General Physiology, 1999)
